SIRT5 inh: blocks human SIRT5 desuccinylation of peptide. AID 652115. Purified SirT5, succinyl-peptide AMC, trypsin-coupled fluorescence. inhibition, % at 15 µM. 1.1% of 330,000 active; in the data active = inhibition above about 15%
Target sequence (Q9NXA8 whole entry, looked up): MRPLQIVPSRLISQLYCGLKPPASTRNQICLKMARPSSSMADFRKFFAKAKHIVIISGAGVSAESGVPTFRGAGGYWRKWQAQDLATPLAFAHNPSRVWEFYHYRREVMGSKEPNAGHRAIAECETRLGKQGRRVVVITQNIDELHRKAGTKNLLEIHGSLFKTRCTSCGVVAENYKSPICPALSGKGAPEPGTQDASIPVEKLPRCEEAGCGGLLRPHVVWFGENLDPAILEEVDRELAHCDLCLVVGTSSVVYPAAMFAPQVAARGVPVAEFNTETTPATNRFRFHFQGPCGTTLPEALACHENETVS
miR-122 sensor: blocks miR-122 activity in Huh7 sensor cells. Huh7 miR-122 Renilla luciferase sensor, 48 h; neutral wells = 0, positive control = 100. activation (reporter increase), % at 12.5 µM. 0.3% of 340,000 active. AID 602342;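 active = mean replicate activation score at least 90 and every replicate individually at or above 90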;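 note: higher luciferase means less miR-122 activity so hits act as miR-122 inhibitors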
FGF22 binding: binders of recombinant human FGF22 by thermal shift; activity (Tm shift, normalised), % at 9.99 µM; 1.5% of 340,000 active; SYPRO orange fluorescence; percent of sucrose octasulfate shift, DMSO zero;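 active = mean Tm shift, scaled 0 neutral to 100 positive control, at about 1.3% or above, every replicate too, limit read from the data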
Target sequence (Q9HCT0 whole entry, looked up): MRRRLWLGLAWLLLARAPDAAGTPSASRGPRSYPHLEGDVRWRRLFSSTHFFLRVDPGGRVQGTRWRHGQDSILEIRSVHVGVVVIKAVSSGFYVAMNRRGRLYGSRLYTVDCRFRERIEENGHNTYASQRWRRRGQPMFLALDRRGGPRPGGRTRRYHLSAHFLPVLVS
S100A4 MyoIIA: blocks human S100A4 binding to myosin IIA peptide; P26447; S100A4/TAMRA-MyoIIA peptide fluorescence polarization; inhibition, % at 10.7 µM; 0.14% of 360,000 active;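 active = mean inhibition of at least 70% across replicates, with every replicate also reaching that level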
Target sequence (P26447 whole entry, looked up): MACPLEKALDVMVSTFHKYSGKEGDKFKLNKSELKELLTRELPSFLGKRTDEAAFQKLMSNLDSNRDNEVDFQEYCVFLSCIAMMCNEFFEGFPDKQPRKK
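Assay system: human S100A4 monomer with TAMRA-labelled myosin IIA peptide / Buffer or medium: Calcium-containing HEPES buffer, pH 7.2 / Reagent: TAMRA-labelled myosin IIA heavy-chain peptide probe, 5 nM / Compound: one dose per compound / Timing: polarization read 5 min after assay mix addition, stable 5–60 min / Benchmarks: neutral control DMSO, positive control TFP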
E-selectin induc: induces E-selectin expression in human endothelial cells; 0.37% of 260,000 active; P16581; AID 686992; activation, % at 7.58 µM; HUVEC E-selectin immunofluorescence imaging; normalized: neutral wells 0, TNF-alpha wells 100;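 active = mean E-selectin-positive cell signal at least 10% of the positive control, reached in at least 60% of replicates, without over 20% cell loss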
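assay system = HUVEC, human umbilical vein endothelial cells | input = 3,000 HUVEC seeded per well | medium = EGM-2 growth medium on 0.1% gelatin-coated wells | dosing = one compound dose added by pin transfer | signal = immunofluorescence imaging | read-out basis = % PE-positive cells | control set = TNF-alpha, DMSO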
A number is an active result; n = inactive; x = no result shown; ! = not confirmed by another sample. The list is not random: actives were taken first. Their share in the collection is about 2.5%.

SMILES	SIRT5 inh	miR-122 sensor	FGF22 binding	S100A4 MyoIIA	E-selectin induc
COc1ccc(OC(=O)N(C)C[C@@H]2OCc3cnnn3CCCC(=O)N([C@H](C)CO)C[C@H]2C)cc1	n	n	n	n	n
Cc1ccc(-n2c(/C=C/c3ccc4c(c3)OCO4)nc3ccccc3c2=O)cc1	x	x	x	x	n
CN1CCN(c2cn[nH]c(=O)c2Cl)CC1	n	n	n	n	46
CN(C)[C@@H]1C(=O)C(C(N)=O)=C(O)[C@@]2(O)C(=O)C3=C(O)c4c(O)ccc(Cl)c4[C@@](C)(O)[C@H]3C[C@@H]12	n	n	n	n	x
O=C1NC(=S)NC(=O)C1=Cc1cccn1-c1ccc(O)cc1	53	x	n	n	x
C[C@@H]1CN([C@H](C)CO)C(=O)CCCn2nncc2CO[C@H]1CN(C)C(=O)Oc1ccc2ccccc2c1	n	n	43!	n	n
COc1ccc(C(=O)C2CCCN(Cc3ccccn3)C2)c(OC)c1 (centres undefined)	n	x	43	n	n
COc1cccc(C(=O)C2CCCN(Cc3cccc(C)n3)C2)c1 (centres undefined)	n	x	44	n	x
CCC(=O)N1[C@@H]2Cn3c(ccc(-c4cccc(F)c4)c3=O)[C@H]1[C@@H](C(=O)OC)[C@@H]2CO	n	n	n	n	n
CCCN1[C@@H]2c3ccc(-c4cccc(OC)c4)c(=O)n3C[C@H]1[C@H](CO)[C@H]2C(=O)OC	n	x	x	n	n
Fc1ccc(CNCCc2ccccc2F)cc1	n	x	n	n	n
Cc1ccccc1-c1ccc([C@@H]2[C@H](CO)N3CCCCN(C(=O)Cc4ccccn4)C[C@@H]23)cc1	n	n	n	n	n
CN(c1ccccc1)P(=O)(N1CC1)N1CC1	16	x	n	n	n
CN1CCN(C(=O)COc2ccc(N(C)S(=O)(=O)c3ccc(F)cc3)cc2)CC1	23	n	n	n	x
CC=Cc1ccc2n(c1=O)C[C@H]1[C@H](CO)[C@@H](C(=O)OC)[C@@H]2N1CC1CC1 (mixture of isomers)	n	n	n	n	n
COC(=O)[C@H]1[C@H](CO)[C@H]2Cn3c(ccc(-c4cccc(C(=O)N(C)C)c4)c3=O)[C@@H]1N2CC1CC1	n	x	x	n	n
CSC(=Nc1ccccc1)c1c(O)n(C)c(=O)n(C)c1=O	19	x	x	n	x
Fc1ccc(CCNCc2ccc(Br)cc2)cc1	n	n	44	n	x
CN(N)N=Nc1nc2c([nH]1)c(=O)n(C)c(=O)n2C	x	x	n	n	58
O=C(NN=Cc1ccc(N(CCCl)CCCl)cc1)C(=O)c1c[nH]c2ccccc12	n	x	n	n	x
Cc1nn(Cc2ccccc2)c(C)c1C(=O)OCC(=O)Nc1cc(S(C)(=O)=O)ccc1Cl	x	x	43	n	x
O=C(NN=Cc1ccc(N(CCCl)CCCl)cc1)c1cc(=O)[nH]c(=O)[nH]1	x	n	44	n	n
COc1c(C)cc(C(=O)C2CCCN(Cc3cccc(O)c3)C2)cc1C (centres undefined)	n	x	n	n	n
O=c1cccc2n1CC1CC2CN(Cc2c(F)cccc2Cl)C1 (centres undefined)	n	n	n	n	x
Cc1nn(Cc2ccccc2)c(C)c1C(=O)OCC(=O)Nc1cccc(S(N)(=O)=O)c1	n	x	n	n	n
SMILES	SIRT5 inh	miR-122 sensor	FGF22 binding	S100A4 MyoIIA	E-selectin induc
CN(C)[C@@H]1C(=O)C(C(N)=O)=C(O)[C@@]2(O)C(=O)C3=C(O)c4c(O)cccc4[C@@](C)(O)[C@H]3[C@H](O)[C@@H]12	41	n	n	n	n
CN1CCN(C(=O)COc2ccc(S(=O)(=O)N(C)Cc3ccccc3)cc2)CC1	n	n	n	n	x
COc1c(C)cc(C(=O)C2CCCN(C3CCOCC3)C2)cc1C (centres undefined)	n	n	43	n	n
COc1ccc(Br)cc1CN1CCN(C(=O)Cc2ccccc2)CC1	x	n	x	x	x
CCOC(=O)[C@@H]1[C@@H]2NC(=S)N[C@@]1(C)Oc1ccccc12	n	x	n	n	x
C[C@]12CCC3C(CC[C@H]4C[C@@H](O)CC[C@]34C)C1C[C@@H](Br)[C@@H]2O (some centres undefined)	23	x	n	n	n
COc1ccc(C(=O)C2CCCN(Cc3cnc(C)s3)C2)c(OC)c1 (centres undefined)	n	n	n	n	x
N#Cc1c(N2CCNCC2)nc(-c2ccco2)c2c1CCCC2	n	n	1.9	n	x
O=C(NC[C@H]1CC[C@H]2[C@H](CN2Cc2cccnc2)O1)C1CC1	n	x	x	n	x
C/C=C1\NC(=O)[C@H](C)NC(=O)[C@@H](NC(=O)[C@H](Cc2ccc(O)cc2)NC(=O)[C@@H](NC(=O)/C(C)=C/C)C(C)C)[C@@H](C)OC(=O)[C@H](CCCc2ccc(O)cc2)NC(=O)[C@@H](CCC(=O)O)NC1=O	22	n	n	n	n
COC(=O)[C@@H]1[C@@H](CO)[C@@H]2Cn3c(ccc(C4=CCCC4)c3=O)[C@H]1N2S(=O)(=O)c1cn(C)cn1	n	n	n	n	n
C[C@]12CCC3C(CC[C@H]4C[C@@H](O)CC[C@]34C)C1C[C@@H](N)[C@@H]2O (some centres undefined)	n	n	n	n	n
COC(=O)[C@@H]1[C@@H](CO)[C@@H]2Cn3c(ccc(-c4ccccc4)c3=O)[C@H]1N2CC1CC1	n	n	n	n	n
Cc1cccc(CN2CCCC(C(=O)c3ccc4c(c3)OCO4)C2)n1 (centres undefined)	n	n	n	n	33
O=C(COc1ccc(Cl)cc1)N1CCN(Cc2ccccc2)CC1	16	x	n	n	x
O=C1CCN(C(=O)Cc2ccccc2[N+](=O)[O-])CC1	n	n	44	n	n
COc1cc(CN2CCN(C(=O)Cc3ccccc3)CC2)cc(OC)c1OC	15	x	n	n	x
COc1ccc(-n2c(/C=C/c3ccc4c(c3)OCO4)nc3ccccc3c2=O)cc1	32	x	n	n	n
COc1c(C)cc(C(=O)C2CCCN(Cc3cccc(C)n3)C2)cc1C (centres undefined)	n	x	44	n	x
O=C1CNC[C@@H]2[C@@H](c3ccc(Br)cc3)[C@H](CO)N12	n	x	n	n	n
COc1ccc(OC(=O)N(C)C[C@H]2OCc3cnnn3CCCC(=O)N([C@@H](C)CO)C[C@H]2C)cc1	15!	n	n	n	n
COC(=O)[C@H]1[C@H](CO)[C@H]2Cn3c(cccc3=O)[C@@H]1N2C(=O)C1CCC1	n	n	n	n	x
O=C(Cc1cccnc1)N1CCCCN2[C@@H](CO)[C@@H](c3ccc(C#CC4(O)CCCC4)cc3)[C@@H]2C1	n	n	n	98	n
CN(C)[C@@H]1C(=O)C(C(N)=O)=C(O)[C@@]2(O)C(=O)C3=C(O)c4c(O)cccc4[C@@](C)(O)C3C[C@@H]12 (some centres undefined)	20	n	n	n	n
